According to ChEMBL document CHEMBL4270565, “Design, synthesis and antimicrobial evaluation of propylene-tethered ciprofloxacin-isatin hybrids” (Eur J Med Chem, 2018):
In brackets after ≈: the same amount, converted by molar mass.

Tested on: Pseudomonas aeruginosa
Assay: Antibacterial activity against Pseudomonas aeruginosa ATCC 27853 after 18 to 24 hrs by two-fold serial dilution method
Format: functional
Conditions: not given
Method in brief: (§1)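 Agar two-fold dilution MIC. Compounds were dissolved in 0.1 N NaOH and water, then serially diluted in melted Mueller-Hinton agar, with top concentrations starting at 128. Plates were inoculated at about 10 cfu and incubated at 35 °C for 18–24 h. MIC was taken as the lowest concentration giving 90% inhibition of growth.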

SMILES | MIC90
O=C(O)c1cn(C2CC2)c2cc(N3CCNCC3)c(F)cc2c1=O [CIPROFLOXACIN] | 0.25 µg/mL (≈ 0.754 µM)

Tested on: not listed separately
Assay: Cytotoxicity against African green monkey Vero cells assessed as reduction in cell viability after 72 hrs by MTT assay
Format: cell-based
Conditions: chlorocebus sabaeus
Method in brief: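 VERO cells were kept in MEM with Earle's salts and 10% FBS at 37 °C, 5% CO2. They were seeded in 96-well plates and allowed to recover for 24 h. Cells were then exposed to compounds in DMSO over a series from 1000 down to 4 for 72 h. Viability was read by MTT, and CC50 was calculated by Bliss analysis.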

SMILES | CC50 at 72 h
O=C(O)c1cn(C2CC2)c2cc(N3CCNCC3)c(F)cc2c1=O [CIPROFLOXACIN] | 128 µg/mL (≈ 386 µM)

Tested on: Enterococcus faecium
Assay: Antibacterial activity against Enterococcus faecium 13-7 after 18 to 24 hrs by two-fold serial dilution method
Format: functional
Conditions: not given
Method in brief: as §1

SMILES | MIC90
O=C(O)c1cn(C2CC2)c2cc(N3CCNCC3)c(F)cc2c1=O [CIPROFLOXACIN] | 128 µg/mL (≈ 386 µM)

Tested on: Enterococcus faecium
Assay: Antibacterial activity against Enterococcus faecium ATCC 700221 after 18 to 24 hrs by two-fold serial dilution method
Format: functional
Conditions: not given
Method in brief: as §1

SMILES | MIC90
O=C(O)c1cn(C2CC2)c2cc(N3CCNCC3)c(F)cc2c1=O [CIPROFLOXACIN] | 8 µg/mL (≈ 24.1 µM)

Tested on: Escherichia coli
Assay: Antibacterial activity against extended-spectrum beta-lactamase harboring Escherichia coli ATCC 35218 after 18 to 24 hrs by two-fold serial dilution method
Format: functional
Conditions: not given
Method in brief: (§2)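 Agar two-fold serial dilution in Mueller-Hinton agar. Strains came from the Chinese Center for Disease Control and Prevention. Compounds were dissolved in 0.1 N NaOH and water, then diluted in melted agar to final levels stepping down from 128. Plates were inoculated with bacterial cfu and incubated at 35 C for 18–24 h. MIC is the lowest concentration giving 90% growth inhibition.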

SMILES | MIC90
O=C(O)c1cn(C2CC2)c2cc(N3CCNCC3)c(F)cc2c1=O [CIPROFLOXACIN] | ≤ 0.03 µg/mL

Tested on: Klebsiella pneumoniae
Assay: Antibacterial activity against extended-spectrum beta-lactamase deficient Klebsiella pneumoniae 15-2 after 18 to 24 hrs by two-fold serial dilution method
Format: functional
Conditions: not given
Method in brief: as §1

SMILES | MIC90
O=C(O)c1cn(C2CC2)c2cc(N3CCNCC3)c(F)cc2c1=O [CIPROFLOXACIN] | ≤ 0.03 µg/mL

Tested on: Staphylococcus epidermidis
Assay: Antibacterial activity against methicillin-sensitive Staphylococcus epidermidis ATCC 12228 after 18 to 24 hrs by two-fold serial dilution method
Format: functional
Conditions: not given
Method in brief: as §1

SMILES | MIC90
O=C(O)c1cn(C2CC2)c2cc(N3CCNCC3)c(F)cc2c1=O [CIPROFLOXACIN] | 0.125 µg/mL (≈ 0.377 µM)

Tested on: Stenotrophomonas maltophilia
Assay: Antibacterial activity against Stenotrophomonas maltophilia ATCC 13636 after 18 to 24 hrs by two-fold serial dilution method
Format: functional
Conditions: not given
Method in brief: as §1

SMILES | MIC90
O=C(O)c1cn(C2CC2)c2cc(N3CCNCC3)c(F)cc2c1=O [CIPROFLOXACIN] | 2 µg/mL (≈ 6.04 µM)

Tested on: Staphylococcus epidermidis
Assay: Antibacterial activity against methicillin-resistant Staphylococcus epidermidis 13-3 after 18 to 24 hrs by two-fold serial dilution method
Format: functional
Conditions: not given
Method in brief: as §2

SMILES | MIC90
O=C(O)c1cn(C2CC2)c2cc(N3CCNCC3)c(F)cc2c1=O [CIPROFLOXACIN] | 64 µg/mL (≈ 193 µM)

Tested on: Enterococcus faecalis
Assay: Antibacterial activity against Enterococcus faecalis ATCC 29212 after 18 to 24 hrs by two-fold serial dilution method
Format: functional
Conditions: not given
Method in brief: as §1

SMILES | MIC90
O=C(O)c1cn(C2CC2)c2cc(N3CCNCC3)c(F)cc2c1=O [CIPROFLOXACIN] | 0.5 µg/mL (≈ 1.51 µM)

Tested on: Klebsiella pneumoniae
Assay: Antibacterial activity against extended-spectrum beta-lactamase harboring Klebsiella pneumoniae ATCC 700603 after 18 to 24 hrs by two-fold serial dilution method
Format: functional
Conditions: not given
Method in brief: as §2

SMILES | MIC90
O=C(O)c1cn(C2CC2)c2cc(N3CCNCC3)c(F)cc2c1=O [CIPROFLOXACIN] | 0.5 µg/mL (≈ 1.51 µM)

Tested on: not listed separately
Assay: Tmax in ICR mouse at 50 mg/kg, po administered as single dose by HPLC analysis
Format: ADME, organism-based
Conditions: in vivo
Method in brief: (§3)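 Mice (3 per group), fasted overnight, given a single oral dose of 50 mg/kg as a suspension in 0.5% CMC. Jugular vein blood taken at 0.25, 0.5, 1, 2, 4, 6, 8 and 24 h. Serum proteins precipitated with acetonitrile and centrifuged; the dried supernatant was redissolved in acetonitrile for HPLC. PK parameters were derived directly from the concentration–time data.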

SMILES | Tmax
O=C(O)c1cn(C2CC2)c2cc(N3CCNCC3)c(F)cc2c1=O [CIPROFLOXACIN] | 1.8 h

Tested on: Morganella morganii
Assay: Antibacterial activity against Morganella morganii ATCC 25830 after 18 to 24 hrs by two-fold serial dilution method
Format: functional
Conditions: not given
Method in brief: as §1

SMILES | MIC90
O=C(O)c1cn(C2CC2)c2cc(N3CCNCC3)c(F)cc2c1=O [CIPROFLOXACIN] | ≤ 0.03 µg/mL

Tested on: Klebsiella aerogenes
Assay: Antibacterial activity against Enterobacter aerogenes ATCC 13048 after 18 to 24 hrs by two-fold serial dilution method
Format: functional
Conditions: not given
Method in brief: as §1

SMILES | MIC90
O=C(O)c1cn(C2CC2)c2cc(N3CCNCC3)c(F)cc2c1=O [CIPROFLOXACIN] | ≤ 0.03 µg/mL

Tested on: not listed separately
Assay: AUC (0 to infinity) in ICR mouse at 50 mg/kg, po administered as single dose by HPLC analysis
Format: ADME, organism-based
Set-up: dose 50 mg/kg, route oral, time infinity
Conditions: in vivo
Method in brief: as §3

SMILES | AUC(0-inf)
O=C(O)c1cn(C2CC2)c2cc(N3CCNCC3)c(F)cc2c1=O [CIPROFLOXACIN] | 17800 ng·h/mL

Tested on: Mycobacterium tuberculosis
Assay: Antimycobacterial activity against Mycobacterium tuberculosis H37Rv after 7 days
Format: functional
Conditions: 168 h
Method in brief: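 Rapid direct susceptibility test in 48-well plates. Two-fold dilutions of compound from DMSO stocks were mixed with an equal volume of bacterial suspension. Medium-only wells served as growth controls and water-only wells as no-growth controls. Plates were sealed and held at 37 C in a humid box, and controls were checked at 3 days. MIC (90% growth inhibition) was read visually by high-magnification observation of the cells and re-read at 7 days.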

SMILES | MIC90
O=C(O)c1cn(C2CC2)c2cc(N3CCNCC3)c(F)cc2c1=O [CIPROFLOXACIN] | 0.78 µg/mL (≈ 2.35 µM)

Tested on: Proteus mirabilis
Assay: Antibacterial activity against Proteus mirabilis 13-1 after 18 to 24 hrs by two-fold serial dilution method
Format: functional
Conditions: not given
Method in brief: as §1

SMILES | MIC90
O=C(O)c1cn(C2CC2)c2cc(N3CCNCC3)c(F)cc2c1=O [CIPROFLOXACIN] | ≤ 0.03 µg/mL

Tested on: Proteus vulgaris
Assay: Antibacterial activity against Proteus vulgaris ATCC 29905 after 18 to 24 hrs by two-fold serial dilution method
Format: functional
Conditions: not given
Method in brief: as §1

SMILES | MIC90
O=C(O)c1cn(C2CC2)c2cc(N3CCNCC3)c(F)cc2c1=O [CIPROFLOXACIN] | ≤ 0.03 µg/mL

Tested on: Citrobacter freundii
Assay: Antibacterial activity against extended-spectrum beta-lactamase harboring Citrobacter freundii ATCC 43864 after 18 to 24 hrs by two-fold serial dilution method
Format: functional
Conditions: not given
Method in brief: as §2

SMILES | MIC90
O=C(O)c1cn(C2CC2)c2cc(N3CCNCC3)c(F)cc2c1=O [CIPROFLOXACIN] | ≤ 0.03 µg/mL

Tested on: Enterococcus faecalis
Assay: Antibacterial activity against Enterococcus faecalis ATCC 51299 after 18 to 24 hrs by two-fold serial dilution method
Format: functional
Conditions: not given
Method in brief: as §1

SMILES | MIC90
O=C(O)c1cn(C2CC2)c2cc(N3CCNCC3)c(F)cc2c1=O [CIPROFLOXACIN] | 0.5 µg/mL (≈ 1.51 µM)

Tested on: Staphylococcus aureus
Assay: Antibacterial activity against methicillin-sensitive Staphylococcus aureus ATCC 29213 after 18 to 24 hrs by two-fold serial dilution method
Format: functional
Conditions: not given
Method in brief: as §2

SMILES | MIC90
O=C(O)c1cn(C2CC2)c2cc(N3CCNCC3)c(F)cc2c1=O [CIPROFLOXACIN] | 0.25 µg/mL (≈ 0.754 µM)

Tested on: Staphylococcus aureus
Assay: Antibacterial activity against methicillin-resistant Staphylococcus aureus ATCC 33591 after 18 to 24 hrs by two-fold serial dilution method
Format: functional
Conditions: not given
Method in brief: as §2

SMILES | MIC90
O=C(O)c1cn(C2CC2)c2cc(N3CCNCC3)c(F)cc2c1=O [CIPROFLOXACIN] | 0.5 µg/mL (≈ 1.51 µM)

Tested on: Providencia rettgeri
Assay: Antibacterial activity against Providencia rettgeri ATCC 31052 after 18 to 24 hrs by two-fold serial dilution method
Format: functional
Conditions: not given
Method in brief: as §1

SMILES | MIC90
O=C(O)c1cn(C2CC2)c2cc(N3CCNCC3)c(F)cc2c1=O [CIPROFLOXACIN] | ≤ 0.03 µg/mL

Tested on: Acinetobacter calcoaceticus
Assay: Antibacterial activity against Acinetobacter calcoaceticus ATCC 19606 after 18 to 24 hrs by two-fold serial dilution method
Format: functional
Conditions: not given
Method in brief: as §1

SMILES | MIC90
O=C(O)c1cn(C2CC2)c2cc(N3CCNCC3)c(F)cc2c1=O [CIPROFLOXACIN] | 0.5 µg/mL (≈ 1.51 µM)

Tested on: not listed separately
Assay: Cmax in ICR mouse at 50 mg/kg, po administered as single dose by HPLC analysis
Format: ADME, organism-based
Set-up: dose 50 mg/kg, route oral
Conditions: in vivo
Method in brief: as §3

SMILES | Cmax
O=C(O)c1cn(C2CC2)c2cc(N3CCNCC3)c(F)cc2c1=O [CIPROFLOXACIN] | 3130 ng/mL

Tested on: Escherichia coli
Assay: Antibacterial activity against extended-spectrum beta-lactamase deficient Escherichia coli ATCC 25922 after 18 to 24 hrs by two-fold serial dilution method
Format: functional
Conditions: not given
Method in brief: as §1

SMILES | MIC90
O=C(O)c1cn(C2CC2)c2cc(N3CCNCC3)c(F)cc2c1=O [CIPROFLOXACIN] | ≤ 0.03 µg/mL

Tested on: Serratia marcescens
Assay: Antibacterial activity against Serratia marcescens ATCC 21074 after 18 to 24 hrs by two-fold serial dilution method
Format: functional
Conditions: not given
Method in brief: as §1

SMILES | MIC90
O=C(O)c1cn(C2CC2)c2cc(N3CCNCC3)c(F)cc2c1=O [CIPROFLOXACIN] | 0.06 µg/mL (≈ 0.181 µM)
